≈ marks a conversion by molar mass, not a printed value. Calls of active or inactive are those of the source. The calls are words filed in the database; no cut-off is given here.
What was measured:
[1] = target: D(2) dopamine receptor (Homo sapiens) (UniProt P14416); assay: Displacement of [3H]-N-methylspiperone from human recombinant dopamine D2 receptor expressed in stable fibroblast cells incubated for 90 mins by microbeta scintillation counting method; assay type: cell-based
[2] = target: D(3) dopamine receptor (Homo sapiens) (UniProt P35462); assay: Displacement of [3H]-N-methylspiperone from human recombinant dopamine D3 receptor expressed in HEKT cells incubated for 90 mins by microbeta scintillation counting method; assay type: cell-based
[3] = target: 5-hydroxytryptamine receptor 1A (Homo sapiens) (UniProt P08908); assay: Displacement of [3H]-8-OH-DPAT from human recombinant 5HT1A receptor expressed in stable CHO cells at 10 uM incubated for 90 mins by microbeta scintillation counting method; assay type: cell-based
5-hydroxytryptamine receptor 1A (Homo sapiens), sequence (P08908 whole entry): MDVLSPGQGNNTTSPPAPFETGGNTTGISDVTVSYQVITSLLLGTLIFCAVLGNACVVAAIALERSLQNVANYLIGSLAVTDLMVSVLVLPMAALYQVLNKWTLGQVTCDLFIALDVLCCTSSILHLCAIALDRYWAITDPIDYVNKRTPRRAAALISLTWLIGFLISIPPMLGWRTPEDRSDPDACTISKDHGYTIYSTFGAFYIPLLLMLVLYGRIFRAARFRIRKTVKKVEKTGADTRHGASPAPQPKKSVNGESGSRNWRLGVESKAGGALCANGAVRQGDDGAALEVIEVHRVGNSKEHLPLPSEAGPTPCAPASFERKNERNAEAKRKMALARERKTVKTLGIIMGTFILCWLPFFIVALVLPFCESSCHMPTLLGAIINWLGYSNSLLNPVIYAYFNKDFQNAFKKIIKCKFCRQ
Procedure, shortened: (§1)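 Primary radioligand binding screen run by the NIMH Psychoactive Drug Screening Program, with one test level of 10 μM. The read-out was inhibition of radioligand binding at each receptor.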

[4] = target: 5-hydroxytryptamine receptor 1D (Homo sapiens) (UniProt P28221); assay: Displacement of [3H]-5-CT from human recombinant 5HT1D receptor expressed in HEKT cells at 10 uM incubated for 90 mins by microbeta scintillation counting method; assay type: cell-based; procedure, shortened: as §1
5-hydroxytryptamine receptor 1D (Homo sapiens), sequence (P28221 whole entry): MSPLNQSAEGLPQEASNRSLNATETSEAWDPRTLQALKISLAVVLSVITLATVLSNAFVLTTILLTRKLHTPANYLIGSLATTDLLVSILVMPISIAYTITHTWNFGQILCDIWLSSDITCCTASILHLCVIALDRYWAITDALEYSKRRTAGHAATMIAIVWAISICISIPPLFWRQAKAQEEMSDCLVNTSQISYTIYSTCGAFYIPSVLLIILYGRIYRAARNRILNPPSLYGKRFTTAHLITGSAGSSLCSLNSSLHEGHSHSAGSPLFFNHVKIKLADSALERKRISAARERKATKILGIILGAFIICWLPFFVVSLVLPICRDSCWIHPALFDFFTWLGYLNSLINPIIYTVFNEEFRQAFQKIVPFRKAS

[5] = target: Mu-type opioid receptor (Homo sapiens) (UniProt P35372); assay: Displacement of [3H]-DAMGO from human recombinant MOR receptor expressed in stable HEK cells incubated for 90 mins by microbeta scintillation counting method; assay type: cell-based
Mu-type opioid receptor (Homo sapiens), sequence (P35372 whole entry): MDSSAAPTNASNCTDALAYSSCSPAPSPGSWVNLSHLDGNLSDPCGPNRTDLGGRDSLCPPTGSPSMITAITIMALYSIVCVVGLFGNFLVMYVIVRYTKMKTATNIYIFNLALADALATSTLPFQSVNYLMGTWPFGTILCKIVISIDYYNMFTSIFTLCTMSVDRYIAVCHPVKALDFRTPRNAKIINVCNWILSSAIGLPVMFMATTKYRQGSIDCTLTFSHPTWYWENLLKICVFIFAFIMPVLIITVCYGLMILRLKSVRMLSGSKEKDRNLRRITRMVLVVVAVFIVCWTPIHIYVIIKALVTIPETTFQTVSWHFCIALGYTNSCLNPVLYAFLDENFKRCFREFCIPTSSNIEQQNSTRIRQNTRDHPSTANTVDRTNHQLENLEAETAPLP

[6] = target: Histamine H1 receptor (Homo sapiens) (UniProt P35367); assay: Displacement of [3H]-Pyrilamine from human recombinant histamine H1 receptor expressed in stable HEK cells incubated for 90 mins by microbeta scintillation counting method; assay type: cell-based
[7] = target: Delta-type opioid receptor (Homo sapiens) (UniProt P41143); assay: Displacement of [3H]-DADLE from human recombinant DOR receptor expressed in stable HEK cells incubated for 90 mins by microbeta scintillation counting method; assay type: cell-based
[8] = target: 5-hydroxytryptamine receptor 1E (Homo sapiens) (UniProt P28566); assay: Displacement of [3H]-5-HT from human recombinant 5HT1E receptor expressed in stable HEK cells at 10 uM incubated for 90 mins by microbeta scintillation counting method; assay type: cell-based; procedure, shortened: as §1
5-hydroxytryptamine receptor 1E (Homo sapiens), sequence (P28566 whole entry): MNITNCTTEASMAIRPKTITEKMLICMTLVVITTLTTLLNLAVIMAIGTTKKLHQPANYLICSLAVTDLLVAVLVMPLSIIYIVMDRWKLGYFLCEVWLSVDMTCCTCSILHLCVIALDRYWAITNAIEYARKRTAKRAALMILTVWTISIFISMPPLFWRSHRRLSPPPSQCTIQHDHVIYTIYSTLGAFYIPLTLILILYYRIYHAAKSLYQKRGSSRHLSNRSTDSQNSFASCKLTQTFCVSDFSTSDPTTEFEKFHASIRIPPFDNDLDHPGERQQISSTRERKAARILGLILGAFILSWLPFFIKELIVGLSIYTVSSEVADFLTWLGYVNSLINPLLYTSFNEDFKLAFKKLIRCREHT

[9] = target: 5-hydroxytryptamine receptor 2A (Homo sapiens) (UniProt P28223); assay: Displacement of [3H]-ketanserin from human recombinant 5HT2A receptor expressed in HEKT cells at 10 uM incubated for 90 mins by microbeta scintillation counting method; assay type: cell-based; procedure, shortened: as §1
5-hydroxytryptamine receptor 2A (Homo sapiens), sequence (P28223 whole entry): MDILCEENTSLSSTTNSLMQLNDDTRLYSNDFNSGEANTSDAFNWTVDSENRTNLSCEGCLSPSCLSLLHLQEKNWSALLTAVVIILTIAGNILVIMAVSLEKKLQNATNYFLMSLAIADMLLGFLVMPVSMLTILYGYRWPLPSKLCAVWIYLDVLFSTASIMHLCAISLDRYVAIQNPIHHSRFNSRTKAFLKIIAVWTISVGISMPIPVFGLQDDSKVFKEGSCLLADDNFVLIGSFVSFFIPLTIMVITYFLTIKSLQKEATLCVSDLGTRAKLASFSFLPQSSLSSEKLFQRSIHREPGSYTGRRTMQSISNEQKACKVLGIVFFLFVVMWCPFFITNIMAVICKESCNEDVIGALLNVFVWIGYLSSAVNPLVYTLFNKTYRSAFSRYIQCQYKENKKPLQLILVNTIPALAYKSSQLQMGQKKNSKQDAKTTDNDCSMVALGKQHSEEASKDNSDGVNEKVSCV

[10] = target: Alpha-1A adrenergic receptor (Homo sapiens) (UniProt P35348); assay: Displacement of [3H]-prazosin from human recombinant alpha1A adrenergic receptor at 10 uM incubated for 90 mins by microbeta scintillation counting method; procedure, shortened: as §1
[11] = target: Beta-3 adrenergic receptor (Homo sapiens) (UniProt P13945); assay: Displacement of [3H]-CGP12177 from human recombinant adrenergic beta3 receptor expressed in Flp-In HEK cells incubated for 90 mins by microbeta scintillation counting method; assay type: cell-based
Beta-3 adrenergic receptor (Homo sapiens), sequence (P13945 whole entry, looked up): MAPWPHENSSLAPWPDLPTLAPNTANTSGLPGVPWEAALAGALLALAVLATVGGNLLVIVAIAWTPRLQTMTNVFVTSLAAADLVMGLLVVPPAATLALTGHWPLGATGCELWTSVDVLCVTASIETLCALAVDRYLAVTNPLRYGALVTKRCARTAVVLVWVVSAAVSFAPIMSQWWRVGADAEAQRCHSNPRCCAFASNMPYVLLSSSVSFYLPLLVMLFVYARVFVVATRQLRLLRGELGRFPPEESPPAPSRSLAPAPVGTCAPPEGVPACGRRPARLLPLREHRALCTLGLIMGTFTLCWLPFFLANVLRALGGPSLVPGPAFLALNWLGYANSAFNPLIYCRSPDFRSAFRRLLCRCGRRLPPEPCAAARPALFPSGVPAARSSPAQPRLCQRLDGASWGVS

[12] = test system: NIH3T3; assay: Cytotoxicity against mouse NIH/3T3 cells measured after 72 hrs by MTT assay; assay type: cell-based; conditions: NIH3T3, 72 h
[13] = target: Histamine H2 receptor (Homo sapiens) (UniProt P25021); assay: Displacement of [125I]-Iodoaminopotentidine from human recombinant histamine H2 receptor expressed in stable HEK cells incubated for 90 mins by microbeta scintillation counting method; assay type: cell-based
Histamine H2 receptor (Homo sapiens), sequence (P25021 whole entry): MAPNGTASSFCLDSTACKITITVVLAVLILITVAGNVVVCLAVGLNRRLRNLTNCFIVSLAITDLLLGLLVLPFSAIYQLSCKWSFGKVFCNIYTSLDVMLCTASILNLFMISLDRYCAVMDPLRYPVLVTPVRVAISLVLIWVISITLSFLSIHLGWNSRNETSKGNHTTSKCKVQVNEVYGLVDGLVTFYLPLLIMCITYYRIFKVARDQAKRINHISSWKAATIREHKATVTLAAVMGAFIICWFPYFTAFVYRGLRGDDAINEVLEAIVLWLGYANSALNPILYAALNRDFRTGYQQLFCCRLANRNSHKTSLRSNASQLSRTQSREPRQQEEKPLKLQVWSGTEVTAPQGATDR

[14] = target: 5-hydroxytryptamine receptor 3A (Homo sapiens) (UniProt P46098); assay: Displacement of [3H]-GR65630 from human recombinant 5HT3 receptor expressed in HEKT cells at 10 uM incubated for 90 mins by microbeta scintillation counting method; assay type: cell-based; procedure, shortened: as §1
[15] = target: 5-hydroxytryptamine receptor 2C (Homo sapiens) (UniProt P28335); assay: Displacement of [3H]-Mesulergin from human recombinant 5HT2C receptor expressed in CHO cells at 10 uM incubated for 90 mins by microbeta scintillation counting method; assay type: cell-based; procedure, shortened: as §1
5-hydroxytryptamine receptor 2C (Homo sapiens), sequence (P28335 whole entry): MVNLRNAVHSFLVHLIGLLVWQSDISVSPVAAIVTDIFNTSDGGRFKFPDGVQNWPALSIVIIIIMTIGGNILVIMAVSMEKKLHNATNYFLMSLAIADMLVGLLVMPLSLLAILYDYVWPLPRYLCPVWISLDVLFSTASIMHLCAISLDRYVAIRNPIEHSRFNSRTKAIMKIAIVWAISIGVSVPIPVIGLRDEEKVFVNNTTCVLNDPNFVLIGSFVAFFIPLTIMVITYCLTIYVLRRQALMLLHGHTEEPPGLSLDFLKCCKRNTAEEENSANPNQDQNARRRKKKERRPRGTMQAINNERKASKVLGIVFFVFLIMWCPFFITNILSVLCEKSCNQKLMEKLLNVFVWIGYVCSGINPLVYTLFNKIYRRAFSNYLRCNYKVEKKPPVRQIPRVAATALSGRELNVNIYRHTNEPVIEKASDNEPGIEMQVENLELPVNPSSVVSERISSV

[16] = target: Muscarinic acetylcholine receptor M2 (Homo sapiens) (UniProt P08172); assay: Displacement of [3H]-QNB/[3H]-NMS from human recombinant muscarinic acetylcholine M2 receptor expressed in stable CHO cells incubated for 90 mins by microbeta scintillation counting method; assay type: cell-based
[17] = target: Muscarinic acetylcholine receptor M1 (Homo sapiens) (UniProt P11229); assay: Displacement of [3H]-QNB/[3H]-NMS from human recombinant muscarinic acetylcholine M1 receptor expressed in stable CHO cells incubated for 90 mins by microbeta scintillation counting method; assay type: cell-based
[18] = target: Alpha-1B adrenergic receptor (Homo sapiens) (UniProt P35368); assay: Displacement of [3H]-8-OH-DPAT from human recombinant alpha1B adrenergic receptor expressed in HEKT cells at 10 uM incubated for 90 mins by microbeta scintillation counting method; assay type: cell-based; procedure, shortened: as §1
[19] = target: D(4) dopamine receptor (Homo sapiens) (UniProt P21917); assay: Displacement of [3H]-methylspiperone from human recombinant dopamine D4 receptor expressed in stable HEK cells incubated for 90 mins by microbeta scintillation counting method; assay type: cell-based
D(4) dopamine receptor (Homo sapiens), sequence (P21917 whole entry): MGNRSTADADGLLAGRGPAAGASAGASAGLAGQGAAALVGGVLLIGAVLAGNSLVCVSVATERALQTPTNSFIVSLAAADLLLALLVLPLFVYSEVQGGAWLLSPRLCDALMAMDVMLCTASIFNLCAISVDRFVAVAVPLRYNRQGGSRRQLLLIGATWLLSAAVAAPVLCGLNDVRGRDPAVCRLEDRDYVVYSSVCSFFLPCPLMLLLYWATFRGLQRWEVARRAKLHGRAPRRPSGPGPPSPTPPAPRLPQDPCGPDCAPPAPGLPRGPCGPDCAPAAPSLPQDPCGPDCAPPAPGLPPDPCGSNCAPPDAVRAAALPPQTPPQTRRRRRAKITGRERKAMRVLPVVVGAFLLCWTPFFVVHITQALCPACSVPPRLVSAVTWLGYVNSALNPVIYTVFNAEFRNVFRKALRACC

[20] = target: Sigma intracellular receptor 2 (Homo sapiens) (UniProt Q5BJF2); assay: Displacement of [3H]-[…] from human recombinant sigma2 receptor expressed in HEKT cells incubated for 90 mins by microbeta scintillation counting method; assay type: cell-based
Sigma intracellular receptor 2 (Homo sapiens), sequence (Q5BJF2 whole entry): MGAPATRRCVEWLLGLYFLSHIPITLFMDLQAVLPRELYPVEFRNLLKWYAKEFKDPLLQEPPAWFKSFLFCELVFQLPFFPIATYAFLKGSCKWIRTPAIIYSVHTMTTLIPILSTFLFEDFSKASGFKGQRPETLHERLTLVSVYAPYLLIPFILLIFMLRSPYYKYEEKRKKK

[21] = target: Sigma non-opioid intracellular receptor 1 (Homo sapiens) (UniProt Q99720); assay: Displacement of [3H]-Pentazocine from human recombinant sigma1 receptor expressed in HEKT cells incubated for 90 mins by microbeta scintillation counting method; assay type: cell-based
[22] = target: Histamine H3 receptor (Homo sapiens) (UniProt Q9Y5N1); assay: Displacement of [3H]-alpha-methylhistamine from human recombinant histamine H3 receptor expressed in Flp-In HEK cells incubated for 90 mins by microbeta scintillation counting method; assay type: cell-based
[23] = target: Sodium-dependent serotonin transporter (Homo sapiens) (UniProt P31645); assay: Displacement of [3H]-citalopram from recombinant human SERT expressed in HEK cell membranes at 10 uM incubated for 90 mins by scintillation counting method; procedure, shortened: as §1
Sodium-dependent serotonin transporter (Homo sapiens), sequence (P31645 whole entry, looked up): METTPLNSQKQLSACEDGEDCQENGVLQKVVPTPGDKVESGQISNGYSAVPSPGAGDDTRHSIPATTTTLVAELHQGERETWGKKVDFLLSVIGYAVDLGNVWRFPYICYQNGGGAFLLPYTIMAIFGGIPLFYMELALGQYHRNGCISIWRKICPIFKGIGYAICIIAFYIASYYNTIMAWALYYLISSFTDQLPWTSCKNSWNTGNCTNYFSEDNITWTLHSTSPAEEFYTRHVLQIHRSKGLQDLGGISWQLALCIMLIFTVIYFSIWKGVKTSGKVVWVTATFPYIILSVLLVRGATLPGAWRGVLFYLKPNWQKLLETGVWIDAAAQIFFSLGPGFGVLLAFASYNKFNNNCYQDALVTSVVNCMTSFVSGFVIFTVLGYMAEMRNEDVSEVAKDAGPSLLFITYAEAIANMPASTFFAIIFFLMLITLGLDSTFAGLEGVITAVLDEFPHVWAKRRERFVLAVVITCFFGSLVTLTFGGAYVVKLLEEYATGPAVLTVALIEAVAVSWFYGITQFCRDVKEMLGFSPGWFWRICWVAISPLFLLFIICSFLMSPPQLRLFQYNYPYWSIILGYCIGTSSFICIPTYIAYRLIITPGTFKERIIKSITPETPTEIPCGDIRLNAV

[24] = target: Alpha-1D adrenergic receptor (Homo sapiens) (UniProt P25100); assay: Displacement of [3H]-8-OH-DPAT from human recombinant alpha1D adrenergic receptor at 10 uM incubated for 90 mins by microbeta scintillation counting method; procedure, shortened: as §1
[25] = target: Histamine H4 receptor (Homo sapiens) (UniProt Q9H3N8); assay: Displacement of [3H]-Histamine from human recombinant histamine H4 receptor expressed in HEKT cells incubated for 90 mins by microbeta scintillation counting method; assay type: cell-based
Histamine H4 receptor (Homo sapiens), sequence (Q9H3N8 whole entry): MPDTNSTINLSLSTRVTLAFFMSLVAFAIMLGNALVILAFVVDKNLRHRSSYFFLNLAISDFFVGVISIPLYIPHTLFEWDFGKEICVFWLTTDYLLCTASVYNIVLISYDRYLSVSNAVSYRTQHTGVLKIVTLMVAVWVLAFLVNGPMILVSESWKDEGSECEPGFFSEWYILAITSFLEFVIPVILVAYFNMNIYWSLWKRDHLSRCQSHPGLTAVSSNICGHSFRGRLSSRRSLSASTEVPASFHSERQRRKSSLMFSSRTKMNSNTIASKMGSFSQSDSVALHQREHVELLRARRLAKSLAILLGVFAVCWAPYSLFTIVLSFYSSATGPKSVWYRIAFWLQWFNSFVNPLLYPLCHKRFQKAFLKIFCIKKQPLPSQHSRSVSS

[26] = target: Beta-2 adrenergic receptor (Homo sapiens) (UniProt P07550); assay: Displacement of [125I]-CGP12177 from recombinant human beta2 adrenergic receptor expressed in HEK Flp-In cells measured after 90 mins by microbeta scintillation counting method; assay type: cell-based
[27] = target: D(1B) dopamine receptor (Homo sapiens) (UniProt P21918); assay: Displacement of [3H]-SCH23390 from human recombinant dopamine D5 receptor expressed in HEKT cells incubated for 90 mins by microbeta scintillation counting method; assay type: cell-based
[28] = target: 5-hydroxytryptamine receptor 2B (Homo sapiens) (UniProt P41595); assay: Displacement of [3H]-LSD from human recombinant 5HT2B receptor expressed in stable HEK cells at 10 uM incubated for 90 mins by microbeta scintillation counting method; assay type: cell-based; procedure, shortened: as §1
[29] = target: Muscarinic acetylcholine receptor M3 (Homo sapiens) (UniProt P20309); assay: Displacement of [3H]-QNB/[3H]-NMS from human recombinant muscarinic acetylcholine M3 receptor expressed in stable CHO cells incubated for 90 mins by microbeta scintillation counting method; assay type: cell-based

Which inhibition [1] does the source give for `Cn1c2cccc(=O)c-2nc2ccccc21` [PYOCYANIN] here?
The inhibition was “inactive”.

What about the inhibition [2] of the same molecule?
The inhibition was “inactive”.

What about the inhibition [3] of the same molecule?
Its inhibition is “inactive”.

And the inhibition [4]?
Its inhibition is “inactive”.

And the inhibition [5]?
The inhibition was “inactive”.

And the inhibition [6]?
Its inhibition is “inactive”.

What about the inhibition [7] of the same molecule?
Its inhibition is “inactive”.

And the inhibition [8]?
The inhibition was “inactive”.

What about the inhibition [9] of the same molecule?
Its inhibition is “inactive”.

And the inhibition [10]?
Its inhibition is “inactive”.

What about the inhibition [11] of the same molecule?
Its inhibition is “inactive”.

And the IC50 [12]?
Its IC50 is 3.66 µg/mL (≈ 17.4 µM).

And the inhibition [13]?
The inhibition was “inactive”.

What about the inhibition [14] of the same molecule?
Its inhibition is “inactive”.

And the inhibition [15]?
Its inhibition is “inactive”.

And the inhibition [16]?
Its inhibition is “inactive”.

And the inhibition [17]?
The inhibition was “inactive”.

What about the inhibition [18] of the same molecule?
Its inhibition is “inactive”.

What about the inhibition [19] of the same molecule?
Its inhibition is “inactive”.

And the inhibition [20]?
Its inhibition is “inactive”.

And the inhibition [21]?
The inhibition was “inactive”.

What about the inhibition [22] of the same molecule?
Its inhibition is “inactive”.

And the inhibition [23]?
The inhibition was “inactive”.

What about the inhibition [24] of the same molecule?
The inhibition was “inactive”.

And the inhibition [25]?
The inhibition was “inactive”.

And the inhibition [26]?
Its inhibition is “inactive”.

What about the inhibition [27] of the same molecule?
Its inhibition is “inactive”.

And the inhibition [28]?
The inhibition was “inactive”.

What about the inhibition [29] of the same molecule?
Its inhibition is “inactive”.
